Screening data: PubChem BioAssay, The Scripps Research Institute Molecular Screening Center
An excerpt weighted towards active compounds, which were near 1.4% of everything screened.
ARFGAP1 inh – inhibits rat ARF GTPase activating protein 1. actives 0.26% (n = 360,000). Q62848. AID 651572. inhibition, % at 16.5 µM. Arfgap1-stimulated ARF1 GTP hydrolysis, GDP FP detection;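 active means inhibition above a per-plate limit, mean inhibition of low control wells plus 3 SD, cut at about 25% in these data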;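 further: 0% = DMSO wells with enzyme and 100% = wells lacking Arfgap1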
Target sequence (Q62848 1-136 limits assumed): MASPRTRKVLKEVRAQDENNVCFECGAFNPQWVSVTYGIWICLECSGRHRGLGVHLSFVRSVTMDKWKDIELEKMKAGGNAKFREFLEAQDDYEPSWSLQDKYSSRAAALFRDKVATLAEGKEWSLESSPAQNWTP
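system = rat Arfgap1 catalytic domain, aa 1-136 | technique = FP, GDP Alexa 633 tracer displaced from anti-GDP antibody, 620/688 nm | compound = one concentration, 16.5 µM, DMSO 1.26% | medium = HEPES-based buffer, pH 7.5 | timing = compound-enzyme preincubation 20 min, reaction 120 min, detection 60 min, 25 °C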
MsrA inh – inhibitors of bovine MsrA; inhibition, % at 15.5 µM; AID 651718; actives 0.75% (n = 360,000); purified bovine MsrA, absorbance read-out;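 further: 0% = vehicle wells with enzyme and 100% = reference inhibitor wells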
MsrA act – activates bovine MsrA enzyme | purified bovine MsrA, absorbance read-out | actives 0.3% (n = 360,000) | activation, % at 10.6 µM; in the data active means activation above about 7.5%;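 further: 0% = vehicle and 100% = reference activator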
ASAP1 GAP inh – inhibitors of human ASAP1 ArfGAP activity. inhibition, % at 16.5 µM. actives 0.19% (n = 360,000). ASAP1-stimulated ARF1 GTP hydrolysis, GDP FP detection. Q9ULH1; in the data active means inhibition above about 25%;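 further: 0% = vehicle with enzyme and substrate and 100% = no enzyme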
Target sequence (Q9ULH1 325-724 limits assumed): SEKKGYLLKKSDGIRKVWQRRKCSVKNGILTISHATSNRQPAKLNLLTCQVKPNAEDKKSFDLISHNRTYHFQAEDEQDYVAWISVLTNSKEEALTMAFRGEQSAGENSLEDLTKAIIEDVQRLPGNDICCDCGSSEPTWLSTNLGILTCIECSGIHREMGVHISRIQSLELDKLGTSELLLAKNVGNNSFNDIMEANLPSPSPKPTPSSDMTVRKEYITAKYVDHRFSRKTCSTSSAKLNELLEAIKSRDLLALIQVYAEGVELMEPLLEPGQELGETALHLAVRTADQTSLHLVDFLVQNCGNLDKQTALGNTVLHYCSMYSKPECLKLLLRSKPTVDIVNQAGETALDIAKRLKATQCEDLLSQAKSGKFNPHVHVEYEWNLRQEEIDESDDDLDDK
MsrA conf – confirmation of bovine MsrA inhibitors | inhibition, % at 15.5 µM | purified bovine MsrA, absorbance read-out | AID 651822 | actives 41% (n = 2,300) | shares compounds with MsrA inh;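 further: coupled to thioredoxin reductase with NADPH and selenocystamine and DMSO as substrate; 0% = vehicle only and 100% = full effect of reference inhibitor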
Starred values were filed as active, the others as inactive. Unless noted, no stated cut-off is given here; in the data, active means inhibition above about 4.5%; inactive means the rest.

Screening CC(=C/c1ccco1)/C=N/NC(=O)c1nnn(-c2nonc2N)c1CN(C)C returned ARFGAP1 inh 2, MsrA inh 7.7*, MsrA act -5, ASAP1 GAP inh 2 and MsrA conf 5.4*.
CSc1ccc(/C=N/n2nnnc2N)cc1 was read as ARFGAP1 inh -4, MsrA inh 5.3*, MsrA act -5, ASAP1 GAP inh -8 and MsrA conf 5.2*.
COCCCNc1nc2ccccc2nc1NS(=O)(=O)c1cccs1 was read as ARFGAP1 inh -3, MsrA inh 5.2*, MsrA act -4, ASAP1 GAP inh -9 and MsrA conf 3.
For COc1ccc2c(c1OC)C(=O)OC2CC(=O)c1ccc(N(C)C)cc1 (configuration not stated) the results were ARFGAP1 inh -4, MsrA inh 4.7*, MsrA act -3, ASAP1 GAP inh 1 and MsrA conf 4.6*.
`COc1ccc(NC(=O)/C(=C/c2ccc3c(c2)OCO3)NC(C)=O)cc1` gave ARFGAP1 inh 6, MsrA inh 5.0*, MsrA act -3, ASAP1 GAP inh 0 and MsrA conf 3.
For Cc1cccc(C(=O)N/N=C/c2ccc[nH]2)c1 the results were ARFGAP1 inh -1, MsrA inh 4, MsrA act -7 and ASAP1 GAP inh -13.
For CCOCCn1ccc2c(OCC(=O)NCc3ccccc3)cccc2c1=O the results were ARFGAP1 inh -5, MsrA inh 0, MsrA act -3 and ASAP1 GAP inh -2.
Screening OCc1ccccc1CNCc1ccccc1 returned ARFGAP1 inh 2, MsrA inh -1, MsrA act -3 and ASAP1 GAP inh 7.
For CC(C)(C)OC(=O)N1CCN(C(=O)c2[nH]cnc2C(=O)Nc2nccs2)CC1 the results were ARFGAP1 inh 1, MsrA inh 1, MsrA act -8 and ASAP1 GAP inh 2.
For COC1=C(N)C(=O)c2nc(C)ccc2C1=O the results were ARFGAP1 inh 21, MsrA inh 1, MsrA act -1 and ASAP1 GAP inh 18.
Screening O=[N+]([O-])c1cc([N+](=O)[O-])c2n[nH]c(-c3ccccc3)c2c1 returned ARFGAP1 inh 6, MsrA inh 5.2*, MsrA act -2, ASAP1 GAP inh 22 and MsrA conf 5.
For CC1Cc2cc(/C=C3/SC(=S)N(C)C3=O)ccc2O1 (configuration not stated) the results were ARFGAP1 inh 12, MsrA inh 1, MsrA act -1 and ASAP1 GAP inh 6.
`COc1cc(/C=N/NC(=O)c2cccc(C(=O)N/N=C/c3ccc(O)c(OC)c3)n2)ccc1O` gave ARFGAP1 inh 4, MsrA inh 6.6*, MsrA act -3, ASAP1 GAP inh 6 and MsrA conf 3.
Cc1nn(C)c(C)c1/C=C/C(=O)c1ccc(Cl)cc1Cl was read as ARFGAP1 inh 1, MsrA inh 6.4*, MsrA act -7, ASAP1 GAP inh 4 and MsrA conf 3.
Screening O=C(N/N=C/c1ccc[nH]1)c1cccc(Br)c1 returned ARFGAP1 inh -2, MsrA inh 4.7*, MsrA act -1, ASAP1 GAP inh 5 and MsrA conf 4.
`COc1ccc(/C=C/C(=O)NC(=S)NNC(=O)c2ccco2)cc1` gave ARFGAP1 inh -2, MsrA inh 5.5*, MsrA act 1, ASAP1 GAP inh 3 and MsrA conf 4.9*.
COCCNC(=O)/C(C#N)=C/c1ccc(C)o1 was read as ARFGAP1 inh 11, MsrA inh 6.8*, MsrA act -15, ASAP1 GAP inh 6 and MsrA conf 3.
For CCCN1CCN(C(=O)C(C)n2nc(C)c3sc4ccccc4c3c2=O)CC1 (configuration not stated) the results were ARFGAP1 inh 2, MsrA inh 0, MsrA act 0 and ASAP1 GAP inh 11.
Screening COC(=O)C1=C(C)N(CC(C)C)C(=S)NC1c1ccc(Cl)cc1 (configuration not stated) returned ARFGAP1 inh -4, MsrA inh 0 and ASAP1 GAP inh 2.
`Cc1ncc(CO)c(CNc2ccc(-c3nc4ccccc4[nH]3)cc2)c1O` gave ARFGAP1 inh 11, MsrA inh 6.4*, MsrA act -6, ASAP1 GAP inh -5 and MsrA conf 5.2*.
`O=C(Nc1cccc(C(=O)O)c1)/C(=C\C=C\c1ccccc1)NC(=O)c1ccccc1` gave ARFGAP1 inh -8, MsrA inh 8.4*, MsrA act -5, ASAP1 GAP inh -6 and MsrA conf 5.5*.
`Cc1ccc(/C=C(\C#N)C(=O)NCc2ccco2)o1` gave ARFGAP1 inh -6, MsrA inh 3, MsrA act -4 and ASAP1 GAP inh 6.
For CC(=O)NC12CC3CC(C1)CC(C(=O)N1CCN(c4ncccn4)CC1)(C3)C2 the results were ARFGAP1 inh 10, MsrA inh 1, MsrA act -5 and ASAP1 GAP inh -3.
Screening Cn1cnc([N+](=O)[O-])c1S(=O)(=O)Oc1ccccc1 returned ARFGAP1 inh -8, MsrA inh 17*, MsrA act -3, ASAP1 GAP inh 8 and MsrA conf 12*.
COc1ccc(-c2nc(CN3CCCCC3c3nccn3C)c(C)o2)c(C)c1C (configuration not stated) was read as ARFGAP1 inh 7, MsrA inh 0, MsrA act 3 and ASAP1 GAP inh 10.
Nc1nnc(/C=C/c2ccccc2)s1 was read as ARFGAP1 inh -6, MsrA inh 3, MsrA act 0 and ASAP1 GAP inh -14.
For CCOC(=O)N1CCN(C2=C(NS(=O)(=O)c3ccc(NC(C)=O)cc3)C(=O)c3ccccc3C2=O)CC1 the results were ARFGAP1 inh 10, MsrA inh 0, MsrA act -4 and ASAP1 GAP inh 1.
Screening CN=CC1=C(O)c2ccccc2C1=O returned ARFGAP1 inh 1, MsrA inh 4, MsrA act -3 and ASAP1 GAP inh -5.
Screening Cc1cnc(N)c2c(=O)oc3ccccc3c12 returned ARFGAP1 inh -7, MsrA inh 0, MsrA act -3 and ASAP1 GAP inh -12.
Screening COc1cccc(CNC(=O)C2CCN(c3cnccn3)CC2)c1 returned ARFGAP1 inh -5, MsrA inh 1, MsrA act -4 and ASAP1 GAP inh -4.
O=C(CN1C(=O)NC(c2ccccc2)(c2ccccc2)C1=O)NCCNCCO was read as ARFGAP1 inh 6, MsrA inh 1, MsrA act -4 and ASAP1 GAP inh -16.
COc1ccc(S(=O)(=O)N2CCOCC2)cc1NC(=O)c1ccc(S(=O)(=O)N(C)c2ccccc2OC)cc1 was read as ARFGAP1 inh -2, MsrA inh -1, MsrA act -4 and ASAP1 GAP inh -4.
Screening Cc1ccc(Nc2ccc(C(N)=O)cc2[N+](=O)[O-])cc1C returned ARFGAP1 inh -15, MsrA inh 19*, MsrA act -4, ASAP1 GAP inh 11 and MsrA conf 12*.
`Oc1cccc(/C=N/n2c(C3CCCCC3)n[nH]c2=S)c1` gave ARFGAP1 inh 0, MsrA inh -1, MsrA act 1 and ASAP1 GAP inh 5.
